Results on 24 compounds are retold here after ChEMBL document CHEMBL3085627 (J Med Chem, 2013).

In test [1] the target is T1, D(2) dopamine receptor (Homo sapiens, UniProt P14416). Briefly: Agonist activity at human dopamine D2L receptor expressed in CHO […] assessed as inhibition of forskolin-stimulated cAMP production after 30 mins by Alphascreen assay. The format is functional, cell-based. The method in brief: (§1)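 Concentration-response curves are fitted to the operational model of agonism to derive functional affinity (pKA) and efficacy (τ). The transduction coefficient log(τ/KA) is calculated per pathway, and bias is expressed as ΔΔlog(τ/KA). Statistical comparison uses Student's t-test.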
T1 sequence (P14416 whole entry): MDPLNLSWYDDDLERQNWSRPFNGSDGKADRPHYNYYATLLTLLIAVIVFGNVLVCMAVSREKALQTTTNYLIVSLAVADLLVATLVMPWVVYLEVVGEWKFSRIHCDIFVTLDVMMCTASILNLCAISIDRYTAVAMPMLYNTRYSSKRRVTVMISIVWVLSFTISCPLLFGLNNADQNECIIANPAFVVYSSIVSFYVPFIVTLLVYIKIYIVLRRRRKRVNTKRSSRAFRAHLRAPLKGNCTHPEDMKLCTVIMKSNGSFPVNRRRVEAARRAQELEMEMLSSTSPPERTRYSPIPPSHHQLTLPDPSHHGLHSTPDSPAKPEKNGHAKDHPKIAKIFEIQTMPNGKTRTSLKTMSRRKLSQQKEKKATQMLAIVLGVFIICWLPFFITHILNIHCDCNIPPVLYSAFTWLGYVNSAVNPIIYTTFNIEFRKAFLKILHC

Test [2] concerns the target T1, D(2) dopamine receptor. The settings on record: CHO.
Test [3] concerns the target T1, D(2) dopamine receptor. Briefly: Displacement of [3H]-spiperone from human dopamine D2L receptor expressed in CHO cell membranes after 3 hrs by liquid scintillation counting analysis. The method in brief: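 Competition against the radiolabeled antagonist [3H]spiperone at human D2L receptor in FlpIn CHO cell membranes. Affinity is reported as Ki.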
A general note: In a radioligand displacement assay an active substance lowers the binding of a labelled ligand.

The target in test [4] is T1, D(2) dopamine receptor. Briefly: Agonist activity at human dopamine D2L receptor expressed in CHO […] assessed as phosphorylation of ERK1/2 by Alphascreen assay. The format is cell-based. The method in brief:
as §1
A general note: In Alpha technology, singlet oxygen from a donor bead excites a nearby acceptor bead.

Molecules are shown by their SMILES.

As to `CN(C)C(=O)N[C@H]1CC[C@H](CCN2CCc3ccccc3C2)CC1`, on D(2) dopamine receptor [1], the pKA was found to be 7.19.
For the compound `NCCc1ccc(O)c(O)c1`, at D(2) dopamine receptor [2], the KiH came out at 58 nM and the KiL stood at 3.42 µM.
`CC(=O)N[C@H]1CC[C@H](CCN2CCc3ccccc3C2)CC1`: the pKA at D(2) dopamine receptor [1] was determined as 6.85.
Same read-out and setting: then `CCOC(=O)N[C@H]1CC[C@H](CCN2CCc3ccccc3C2)CC1`, with 7.23.
In the case of `CC(C)(C)OC(=O)N[C@H]1CC[C@H](CN2CCN(c3cccc(Cl)c3Cl)CC2)CC1`, on D(2) dopamine receptor [3], the Ki (as a rule, the dissociation constant of the complex between target and ligand, obtained from inhibition or displacement) was 0.309 µM. Besides, the pKA was determined as 6.27 at D(2) dopamine receptor [1] and 5.43 on D(2) dopamine receptor [4].
The compound `CC(C)(C)OC(=O)NC[C@H]1CC[C@H](CN2CCc3ccccc3C2)CC1` gave a Ki at D(2) dopamine receptor [3] of 1.15 µM. Further, the pKA at D(2) dopamine receptor [1] was 6.82; at D(2) dopamine receptor [4] it was 6.69.
In the case of `CC(C)OC(=O)N[C@H]1CC[C@H](CCN2CCc3ccccc3C2)CC1`, affinity on D(2) dopamine receptor [3] was put at a Ki of 1.48 µM. The pKA at D(2) dopamine receptor [1] stood at 6.3.
In the case of `O=C(N[C@H]1CC[C@H](CCN2CCc3ccccc3C2)CC1)Oc1ccccc1`, on D(2) dopamine receptor [3], the inhibition constant Ki is 0.912 µM. Moreover, the pKA at D(2) dopamine receptor [1] is 5.67.
Take `CN(C)C(=O)NC[C@H]1CC[C@H](CN2CCN(c3cccc(Cl)c3Cl)CC2)CC1`: the affinity at D(2) dopamine receptor [3], expressed as Ki, was 0.0427 µM. Further, the pKA came out at 6.92 at D(2) dopamine receptor [1] and 7.56 on D(2) dopamine receptor [4].
Turning to `CC(C)(C)OC(=O)N[C@H]1CC[C@H](CCN2CCc3ccc(C#N)cc3C2)CC1`, on D(2) dopamine receptor [3], the Ki is 2.24 µM. Further, the pKA on D(2) dopamine receptor [1] is 6.81.
For `CC(C)COC(=O)N[C@H]1CC[C@H](CCN2CCc3ccccc3C2)CC1` the same measures were 5.25 µM and 6.05.
The compound `CC(C)(C)OC(=O)N[C@H]1CC[C@H](CCN2CCc3ccc([N+](=O)[O-])cc3C2)CC1` showed an inhibition constant (Ki) on D(2) dopamine receptor [3] of 0.38 µM.
On D(2) dopamine receptor [3], `CC(C)(C)NC(=O)N[C@H]1CC[C@H](CCN2CCc3ccccc3C2)CC1` had an inhibition constant Ki of 0.245 µM. Further, on D(2) dopamine receptor [1], the pKA came out at 6.72.
Consider `CC(C)(C)OC(=O)N[C@H]1CC[C@H](CCN2CCN(c3cccc(Cl)c3Cl)CC2)CC1`, for which the results for the pKA at D(2) dopamine receptor [1] and on D(2) dopamine receptor [4] were 7.11 and 7.51, respectively.
On D(2) dopamine receptor [3], `CC(C)(C)OC(=O)NC[C@H]1CC[C@H](CN2CCN(c3cccc(Cl)c3Cl)CC2)CC1` gave a Ki of 0.148 µM. Moreover, the pKA on D(2) dopamine receptor [1] was determined as 6.95; at D(2) dopamine receptor [4], 6.86.
As to `CC(C)(C)OC(=O)Nc1ccc(CCN2CCc3ccccc3C2)cc1`, on D(2) dopamine receptor [3], the affinity, expressed as Ki, was 0.55 µM. Besides, at D(2) dopamine receptor [1], the pKA came to 5.95.
As to `CC(C)(C)OC(=O)N[C@H]1CC[C@H](CCN2CCc3ccccc3C2)CC1`, the pKA was determined as 6.45 at D(2) dopamine receptor [1] and 7.1 at D(2) dopamine receptor [4].
With `CN(C)C(=O)N[C@H]1CC[C@@H](CCN2CCc3ccccc3C2)CC1`, the pKA at D(2) dopamine receptor [1] was determined as 6.96.
With `CN(C)C(=O)N[C@H]1CC[C@H](CCN2CCN(c3cccc(Cl)c3Cl)CC2)CC1`, the pKA on D(2) dopamine receptor [4] was 7.61.
`CC(=O)N[C@H]1CC[C@H](CCN2CCc3ccc(C#N)cc3C2)CC1`: on D(2) dopamine receptor [3], affinity was put at a Ki of 0.0234 µM.
With `CC(C)(C)OC(=O)N[C@H]1CC[C@H](CN2CCc3ccccc3C2)CC1`, at D(2) dopamine receptor [3], the Ki was 0.355 µM. Also, the figures for the pKA at D(2) dopamine receptor [1] and on D(2) dopamine receptor [4] were 7.18 and 7.48, respectively.
For the compound `CC(C)(C)OC(=O)N[C@H]1CC[C@H](CCN2CCCN(c3cccc(Cl)c3Cl)CC2)CC1`, at D(2) dopamine receptor [3], the affinity corresponds to a Ki of 0.0105 µM.
With `CC(C)(C)OC(=O)N[C@H]1CC[C@@H](CCN2CCN(c3cccc(Cl)c3Cl)CC2)CC1`, the values for the pKA on D(2) dopamine receptor [1] and on D(2) dopamine receptor [4] were 6.73 and 6.79, respectively.
For the compound `CC(C)(C)OC(=O)N[C@H]1CC[C@@H](CCN2CCc3ccccc3C2)CC1`, the pKA at D(2) dopamine receptor [1] was determined as 7.34.
